The results in this text go back to ChEMBL document CHEMBL3351699, “Diarylthiazole: an antimycobacterial scaffold potentially targeting PrrB-PrrA two-component system” (J Med Chem, 2014).

pIC50: −log10 of the molar value. In brackets after ≈: the same amount, converted by molar mass. Activity calls are given as the source filed them. Some results are limits rather than exact numbers.

In data set [1] the test system is Mycobacterium tuberculosis. Kind of data set: Antimicrobial activity against clinical isolate Mycobacterium tuberculosis ATCC35811 assessed as growth inhibition after 7 days by turbidometry. The note with it: ATCC35811, 168 h. The class given is functional.
The test system of data set [2] is Mycobacterium tuberculosis. Kind of data set: Antimicrobial activity against clinical isolate Mycobacterium tuberculosis DKU220 assessed as growth inhibition after 7 days by turbidometry. Type of data set: functional. Conditions: DKU220, 168 h.
Data set [3] addresses T1, Enoyl-[acyl-carrier-protein] reductase [NADH] (Mycobacterium tuberculosis, UniProt P9WGR1).
T1 sequence (P9WGR1 whole entry): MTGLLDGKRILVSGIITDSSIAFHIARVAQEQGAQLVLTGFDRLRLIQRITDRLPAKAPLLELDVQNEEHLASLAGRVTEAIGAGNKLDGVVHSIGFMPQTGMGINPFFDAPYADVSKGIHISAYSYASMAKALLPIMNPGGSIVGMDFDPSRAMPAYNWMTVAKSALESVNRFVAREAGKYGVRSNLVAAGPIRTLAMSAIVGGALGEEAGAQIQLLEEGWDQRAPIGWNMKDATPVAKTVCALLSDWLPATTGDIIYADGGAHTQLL
Kind of data set: Inhibition of Mycobacterium tuberculosis InhA using NADH and dodecyl coA substrate by LC-MS/MS method.

In data set [4] the test system is Mycobacterium tuberculosis. Kind of data set: Antimicrobial activity against clinical isolate Mycobacterium tuberculosis H37Rv ATCC 27294 assessed as growth inhibition after 7 days by turbidometry. The class given is functional. Conditions: H37Rv ATCC 27294, 168 h.
Data set [5] relates to Mycobacterium tuberculosis. The data set can be described thus: Antimicrobial activity against clinical isolate Mycobacterium tuberculosis Beijing assessed as growth inhibition after 7 days by turbidometry. The class given is functional. The note with it: 168 h.
Data set [6] relates to Mycobacterium tuberculosis. The data set can be described thus: Antimicrobial activity against clinical isolate Mycobacterium tuberculosis ATCC25618 assessed as growth inhibition after 7 days by turbidometry. The note with it: ATCC25618, 168 h. The class given is functional.
Data set [7] has as its system Mycobacterium tuberculosis. The data set can be described thus: Antimicrobial activity against clinical isolate Mycobacterium tuberculosis DKU211 assessed as growth inhibition after 7 days by turbidometry. The class given is functional. The note with it: DKU211, 168 h.
For data set [8], the system named is Mycobacterium tuberculosis. The data set can be described thus: Antimicrobial activity against clinical isolate Mycobacterium tuberculosis DKU76 assessed as growth inhibition after 7 days by turbidometry. Type of data set: functional. The note with it: DKU76, 168 h.
The subject of data set [9] is Mycobacterium tuberculosis. The data set can be described thus: Antimicrobial activity against clinical isolate Mycobacterium tuberculosis Harlingen assessed as growth inhibition after 7 days by turbidometry. The class given is functional. Conditions: 168 h.
The subject of data set [10] is Mycobacterium tuberculosis. Kind of data set: Antimicrobial activity against clinical isolate Mycobacterium tuberculosis Erdman assessed as growth inhibition after 7 days by turbidometry. The class given is functional. The note with it: 168 h.
Data set [11] deals with Mycobacterium tuberculosis. The data set can be described thus: Antimicrobial activity against clinical isolate Mycobacterium tuberculosis JAL assessed as growth inhibition after 7 days by turbidometry. Type of data set: functional. Conditions: 168 h.
The subject of data set [12] is Mycobacterium tuberculosis. Kind of data set: Antimicrobial activity against clinical isolate Mycobacterium tuberculosis DKU97A assessed as growth inhibition after 7 days by turbidometry. Type of data set: functional. Conditions: 168 h.
In data set [13] the test system is Mycobacterium tuberculosis. The data set can be described thus: Ratio of MBC for Mycobacterium tuberculosis H37Rv ATCC 27294 to MIC for Mycobacterium tuberculosis H37Rv ATCC 27294. The class given is functional.
For data set [14], the system named is Mycobacterium tuberculosis. The data set can be described thus: Induction of prrA gene expression in Mycobacterium tuberculosis H37Rv ATCC 27294 at 7.5 ug/mL incubated for 4 hrs by DNA microarray analysis. The class given is functional. The gist of the method: (§1)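 Total RNA was isolated from treated Mtb cells and analysed by DNA microarray. RNA from an untreated Mtb culture served as the control, and expression was reported as mean fold change relative to that untreated control.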

Data set [15] in a line: Solubility of the compound. Type of data set: physicochemical.
Data set [16] concerns Mycobacterium tuberculosis. Kind of data set: Antimicrobial activity against Mycobacterium tuberculosis H37Rv ATCC 27294 assessed as growth inhibition after 5 days by microdilution method. The class given is functional. The note with it: H37Rv ATCC 27294, 120 h.
In data set [17] the test system is Mycobacterium tuberculosis. The data set can be described thus: Reduction in aminoacyl t-RNA synthetases gene expression in Mycobacterium tuberculosis H37Rv ATCC 27294 at 7.5 ug/mL incubated for 4 hrs by DNA microarray analysis. The class given is functional, organism-based. The gist of the method: (§2)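 Total RNA was isolated from compound-treated Mtb cultures and hybridised on DNA microarrays, with RNA from an untreated Mtb culture as the control.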

Data set [18] has as its system Mycobacterium tuberculosis. The data set can be described thus: Reduction in protein synthesis related gene expression in Mycobacterium tuberculosis H37Rv ATCC 27294 at 7.5 ug/mL incubated for 4 hrs by DNA microarray analysis. The class given is functional, organism-based. The method, boiled down: as §2
Data set [19] deals with Mycobacterium tuberculosis. The data set can be described thus: Induction of oxido-reductases gene expression in Mycobacterium tuberculosis H37Rv ATCC 27294 at 7.5 ug/mL incubated for 4 hrs by DNA microarray analysis. The class given is functional, organism-based. The gist of the method: as §2
In data set [20] the test system is Mycobacterium tuberculosis. Kind of data set: Antimicrobial activity against Mycobacterium tuberculosis H37Rv ATCC 27294 infected in human THP1 cells assessed as reduction in bacterial count at 2 times MIC relative to untreated control. Type of data set: functional, THP-1.
In data set [21] the test system is Mycobacterium tuberculosis. Kind of data set: Reduction in RNA metabolism related gene expression in Mycobacterium tuberculosis H37Rv ATCC 27294 at 7.5 ug/mL incubated for 4 hrs by DNA microarray analysis. Type of data set: functional, organism-based. The gist of the method: as §2
For data set [22], the system named is Mycobacterium tuberculosis. Kind of data set: Reduction in sigma factors gene expression in Mycobacterium tuberculosis H37Rv ATCC 27294 at 7.5 ug/mL incubated for 4 hrs by DNA microarray analysis. Type of data set: functional, organism-based. The method, boiled down: as §2
For data set [23], the system named is Mycobacterium tuberculosis. Kind of data set: Induction of anaerobic state electron transport chain maintenance related gene expression in Mycobacterium tuberculosis H37Rv ATCC 27294 at 7.5 ug/mL incubated for 4 hrs by DNA microarray analysis. Type of data set: functional, organism-based. The method, boiled down:
as §2

Data set [24] relates to Mycobacterium tuberculosis. Kind of data set: Induction of fumarate reductase gene expression in Mycobacterium tuberculosis H37Rv ATCC 27294 at 7.5 ug/mL incubated for 4 hrs by DNA microarray analysis. The class given is functional, organism-based. The gist of the method: as §2
In data set [25] the test system is Mycobacterium tuberculosis. The data set can be described thus: Bactericidal activity against Mycobacterium tuberculosis H37Rv ATCC 27294 after 5 days by microdilution method. Type of data set: functional. Conditions: H37Rv ATCC 27294, 120 h. In general terms: In broth dilution the organism is exposed to a series of concentrations in liquid medium.
Data set [26] relates to Mycobacterium tuberculosis. Kind of data set: Reduction in RNA polymerase subunits gene expression in Mycobacterium tuberculosis H37Rv ATCC 27294 at 7.5 ug/mL incubated for 4 hrs by DNA microarray analysis. The class given is functional, organism-based. The method, boiled down: as §2
The test system of data set [27] is Mycobacterium tuberculosis. Kind of data set: Induction of fatty acid metabolism related gene expression in Mycobacterium tuberculosis H37Rv ATCC 27294 at 7.5 ug/mL incubated for 4 hrs by DNA microarray analysis. Type of data set: functional, organism-based. The method, boiled down: as §2
Data set [28] relates to Mycobacterium tuberculosis. Kind of data set: Antimicrobial activity against Mycobacterium tuberculosis H37Rv ATCC 27294 assessed as reduction in bacterial count relative to untreated control. The class given is functional. The gist of the method:
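About 10⁶ Mtb cells/mL exposed to compound for 10 days; viable count read as Log₁₀ CFU/mL reduction versus untreated controls.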

Data set [29] relates to Mycobacterium tuberculosis. The data set can be described thus: Induction of prrB gene expression in Mycobacterium tuberculosis H37Rv ATCC 27294 at 7.5 ug/mL incubated for 4 hrs by DNA microarray analysis. The class given is functional. The method, boiled down: as §1
Data set [30] deals with Mycobacterium tuberculosis. The data set can be described thus: Induction of nitrate reductase gene expression in Mycobacterium tuberculosis H37Rv ATCC 27294 at 7.5 ug/mL incubated for 4 hrs by DNA microarray analysis. The class given is functional, organism-based. The method, boiled down: as §2
The test system of data set [31] is Mycobacterium tuberculosis. Kind of data set: Reduction in ribosomal protein synthesis related gene expression in Mycobacterium tuberculosis H37Rv ATCC 27294 at 7.5 ug/mL incubated for 4 hrs by DNA microarray analysis. Type of data set: functional, organism-based. The gist of the method:
as §2

Data set [32] has as its system Mycobacterium tuberculosis. The data set can be described thus: Induction of cytochrome ubiquinol oxidase gene expression in Mycobacterium tuberculosis H37Rv ATCC 27294 at 7.5 ug/mL incubated for 4 hrs by DNA microarray analysis. Type of data set: functional, organism-based. The gist of the method:
as §2

Data set [33] can be described thus: Intrinsic clearance in mouse liver microsomes. The class given is ADME. The note with it: read-out: CLH. (In general: Microsomes from liver hold many membrane-bound enzymes, among them those of drug oxidation.)
The nature of data set [34]: Intrinsic clearance in human liver microsomes. The class given is ADME. The note with it: read-out: CLH.
Data set [35] in a line: Unbound fraction in mouse plasma. Type of data set: ADME, cell-free.

The MIC80 is an inhibitory concentration at the 80% level, which refers to growth in some studies and to a panel of isolates in others. One may read the pIC50 as the negative decadic logarithm of the IC50, by convention in mol/L. A higher pIC50 goes with a small IC50. One may read the solubility as the concentration that dissolves in the medium under given conditions. A low value points to a poorly soluble substance. One may read the MBC as the smallest concentration meeting the test's criterion for killing. A higher MBC goes with less potent killing. By fraction unbound is commonly meant free concentration divided by total concentration. The low end stands for little free substance, the high end for much free substance.

Take `CO[C@H]1/C=C/O[C@@]2(C)Oc3c(C)c(O)c4c(O)c(c(/C=N/N5CCN(C)CC5)c(O)c4c3C2=O)NC(=O)/C(C)=C\C=C\[C@H](C)[C@H](O)[C@@H](C)[C@@H](O)[C@@H](C)[C@H](OC(C)=O)[C@@H]1C` [RIFAMPIN]: the MIC80 in [1] turned out to be 0.003 µg/mL (≈ 0.00365 µM); in data set [2] it was 0.003 µg/mL (≈ 0.00365 µM); in data set [4], 0.007 µg/mL (≈ 0.00851 µM); in [5], 0.003 µg/mL (≈ 0.00365 µM); in data set [6], 0.003 µg/mL (≈ 0.00365 µM); in data set [7], 0.003 µg/mL (≈ 0.00365 µM). Further, the MIC80 in data set [8], in [9], in [10], in data set [11] and in data set [12] was 0.003 µg/mL (≈ 0.00365 µM) throughout. In data set [3], this molecule showed a pIC50 of 7.52.

For the molecule `CCCc1cc(-c2nc(-c3ccncc3)cs2)ccn1`, the Ratio in data set [13] is recorded as 2. The “fold change (FC)” value in data set [14] and in [29] was 0.7 each time. This molecule also came in with a solubility in [15] of 91.5 µM (≈ 25.7 µg/mL). Further, the MIC80 in [16] came to 0.4 µg/mL (≈ 1.42 µM). Moreover, the result in [17], in data set [18], in data set [19], in data set [21], in data set [22] and in data set [23] was Active. For the same molecule, the result in [24], in data set [26], in data set [27], in data set [30], in data set [31] and in data set [32] was Active. The pIC50 in data set [3] is below 4.30. The log10CFU/ml is given as 1.5 in data set [20] and 3 in data set [28]. The MBC in data set [25] is 0.8 µg/mL (≈ 2.84 µM).

For the molecule `CCCc1cc(-c2nc(-c3ccc(NS(C)(=O)=O)cc3)cs2)ccn1`, the MIC80 in data set [1] was determined as 0.5 µg/mL (≈ 1.34 µM); in [2] it was 0.5 µg/mL (≈ 1.34 µM); in data set [16], 0.4 µg/mL (≈ 1.07 µM); in [4], 0.25 µg/mL (≈ 0.669 µM); in data set [5], 0.13 µg/mL (≈ 0.348 µM); in data set [6] it was 0.13 µg/mL (≈ 0.348 µM). In addition, the MIC80 stood at 0.5 µg/mL (≈ 1.34 µM) in [7]; 1 µg/mL (≈ 2.68 µM) in data set [8]; 0.13 µg/mL (≈ 0.348 µM) in data set [9]; 0.13 µg/mL (≈ 0.348 µM) in [10]; 0.25 µg/mL (≈ 0.669 µM) in data set [11]; 0.5 µg/mL (≈ 1.34 µM) in data set [12]. Also, the solubility in data set [15] is 1.3 µM (≈ 0.486 µg/mL). Besides, the microsomal CLint in [33] is 28.8 µL/min/mg; in [34] it was 4.3 µL/min/mg. Besides, the fraction unbound in [35] was below 0.01.
